Results reported in ChEMBL document CHEMBL1134286, “Novel erythromycin derivatives with aryl groups tethered to the C-6 position are potent protein synthesis inhibitors and active against multidrug-resistant respiratory pathogens” (J Med Chem, 2001).
Values after ≈ are worked out from the molar mass of the structure shown.

Experiments:
Type in all cases: functional
Staphylococcus aureus [1] = test: Minimum inhibitory concentration against Staphylococcus aureus ATCC 6538PEry-S; conditions: ATCC 6538P
Method in brief: (§1)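 MICs were determined by agar dilution following National Committee for Clinical Laboratory Standards recommendations. Values are in µg/mL.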

[2] = Minimum inhibitory concentration against Streptococcus pyogenes EES 61 Ery-S; method in brief: as §1
[3] = Minimum inhibitory concentration against Streptococcus pyogenes 930MLSB; method in brief: as §1
Staphylococcus aureus [4] = test: Minimum inhibitory concentration against Staphylococcus aureus A 5278 MLSB-c; method in brief: as §1
[5] = Minimum inhibitory concentration against Haemophilus influenzae DILL Amp-R; method in brief: as §1
[6] = Minimum inhibitory concentration against Streptococcus pneumoniae 5737 MLSB; method in brief: as §1
Staphylococcus aureus [7] = test: Minimum inhibitory concentration against Staphylococcus aureus A 5177 MLSB-i; method in brief: as §1
[8] = Minimum inhibitory concentration against Streptococcus pyogenes PIU2548 efflux; method in brief: as §1
Streptococcus pneumoniae [9] = test: Minimum inhibitory concentration against Streptococcus pneumoniae 5649 efflux; method in brief: as §1
Streptococcus pneumoniae [10] = test: Minimum inhibitory concentration against Streptococcus pneumoniae ATCC 6303 Ery-S; method in brief: as §1

| SMILES | MIC (Staphylococcus aureus [1]) [µg/mL] | MIC [2] [µg/mL] | MIC [3] [µg/mL] | MIC (Staphylococcus aureus [4]) [µg/mL] | MIC [5] [µg/mL] | MIC [6] [µg/mL] | MIC (Staphylococcus aureus [7]) [µg/mL] | MIC [8] [µg/mL] | MIC (Streptococcus pneumoniae [9]) [µg/mL] | MIC (Streptococcus pneumoniae [10]) [µg/mL] |
| --- | --- | --- | --- | --- | --- | --- | --- | --- | --- | --- |
| CC[C@H]1OC(=O)[C@H](C)C(=O)[C@H](C)[C@@H](O[C@@H]2O[C@H](C)C[C@H](N(C)C)[C@H]2O)[C@](C)(OCCNCCCc2ccccc2)C[C@@H](C)C(=O)[C@H](C)[C@H]2NC(=O)O[C@@]21C | 0.2 (≈ 0.263 µM) | 0.03 (≈ 0.0395 µM) | 64 (≈ 84.2 µM) | > 100 | 4 (≈ 5.26 µM) | 16 (≈ 21.1 µM) | 0.2 (≈ 0.263 µM) | 2 (≈ 2.63 µM) | 0.5 (≈ 0.658 µM) | 0.03 (≈ 0.0395 µM) |
| C=CCO[C@]1(C)C[C@@H](C)C(=O)[C@H](C)[C@H]2NC(=O)O[C@]2(C)[C@@H](CC)OC(=O)[C@H](C)[C@@H](O[C@H]2C[C@@](C)(OC)[C@@H](O)[C@H](C)O2)[C@H](C)[C@H]1O[C@@H]1O[C@H](C)C[C@H](N(C)C)[C@H]1O | 0.2 (≈ 0.25 µM) | 0.03 (≈ 0.0375 µM) | > 128 | > 100 | 2 (≈ 2.5 µM) | > 128 | 0.78 (≈ 0.976 µM) | 8 (≈ 10 µM) | 2 (≈ 2.5 µM) | 0.03 (≈ 0.0375 µM) |
| CC[C@H]1OC(=O)[C@H](C)C(=O)[C@H](C)[C@@H](O[C@@H]2O[C@H](C)C[C@H](N(C)C)[C@H]2O)[C@](C)(OC/C=C/c2cccc3cccnc23)C[C@@H](C)C(=O)[C@H](C)[C@H]2NC(=O)O[C@@]21C | 0.2 (≈ 0.261 µM) | 0.03 (≈ 0.0392 µM) | > 32 | > 100 | 8 (≈ 10.4 µM) | > 32 | 0.1 (≈ 0.131 µM) | 0.5 (≈ 0.653 µM) | 0.5 (≈ 0.653 µM) | 0.03 (≈ 0.0392 µM) |
| CC[C@H]1OC(=O)[C@H](C)C(=O)[C@H](C)[C@@H](O[C@@H]2O[C@H](C)C[C@H](N(C)C)[C@H]2O)[C@](C)(OCCNCc2ccncc2)C[C@@H](C)C(=O)[C@H](C)[C@@H](O)[C@]1(C)O | 6.2 (≈ 8.76 µM) | 0.39 (≈ 0.551 µM) | > 100 | > 100 | 32 (≈ 45.2 µM) | > 128 | 3.1 (≈ 4.38 µM) | 1.56 (≈ 2.2 µM) | 2 (≈ 2.83 µM) | 0.25 (≈ 0.353 µM) |
| C=CCO[C@]1(C)C[C@@H](C)C(=O)[C@H](C)[C@H]2N(CCN(C)C)C(=O)O[C@]2(C)[C@@H](CC)OC(=O)[C@H](C)C(=O)[C@H](C)[C@H]1O[C@@H]1O[C@H](C)C[C@H](N(C)C)[C@H]1O | 6.2 (≈ 8.73 µM) | 0.5 (≈ 0.704 µM) | > 128 | > 100 | 64 (≈ 90.2 µM) | > 128 | 6.2 (≈ 8.73 µM) | 4 (≈ 5.63 µM) | 2 (≈ 2.82 µM) | 1 (≈ 1.41 µM) |
| CC[C@H]1OC(=O)[C@H](C)C(=O)[C@H](C)[C@@H](O[C@@H]2O[C@H](C)C[C@H](N(C)C)[C@H]2O)[C@](C)(OC/C=C/c2cnc3nccnc3c2)C[C@@H](C)C(=O)[C@H](C)[C@H]2NC(=O)O[C@@]21C | 0.2 (≈ 0.26 µM) | 0.015 (≈ 0.0195 µM) | 4 (≈ 5.21 µM) | > 100 | 4 (≈ 5.21 µM) | 1 (≈ 1.3 µM) | 0.2 (≈ 0.26 µM) | 2 (≈ 2.6 µM) | 2 (≈ 2.6 µM) | 0.015 (≈ 0.0195 µM) |

Stronger by MIC (Staphylococcus aureus [1]), values ahead:

| MIC (Staphylococcus aureus [1]) [µg/mL] | MIC [2] [µg/mL] | MIC [3] [µg/mL] | MIC (Staphylococcus aureus [4]) [µg/mL] | MIC [5] [µg/mL] | MIC [6] [µg/mL] | MIC (Staphylococcus aureus [7]) [µg/mL] | MIC [8] [µg/mL] | MIC (Streptococcus pneumoniae [9]) [µg/mL] | MIC (Streptococcus pneumoniae [10]) [µg/mL] | SMILES |
| --- | --- | --- | --- | --- | --- | --- | --- | --- | --- | --- |
| 0.1 (≈ 0.131 µM) | 0.008 (≈ 0.0104 µM) | 32 (≈ 41.8 µM) | > 100 | 4 (≈ 5.22 µM) | 8 (≈ 10.4 µM) | 0.1 (≈ 0.131 µM) | 0.25 (≈ 0.326 µM) | 0.25 (≈ 0.326 µM) | 0.008 (≈ 0.0104 µM) | CC[C@H]1OC(=O)[C@H](C)C(=O)[C@H](C)[C@@H](O[C@@H]2O[C@H](C)C[C@H](N(C)C)[C@H]2O)[C@](C)(OC/C=C/c2cccc3cnccc23)C[C@@H](C)C(=O)[C@H](C)[C@H]2NC(=O)O[C@@]21C |
| 0.1 (≈ 0.14 µM) | 0.03 (≈ 0.0419 µM) | > 128 | > 100 | 8 (≈ 11.2 µM) | > 128 | 0.1 (≈ 0.14 µM) | 0.5 (≈ 0.698 µM) | 0.5 (≈ 0.698 µM) | 0.03 (≈ 0.0419 µM) | CC[C@H]1OC(=O)[C@H](C)C(=O)[C@H](C)[C@@H](O[C@@H]2O[C@H](C)C[C@H](N(C)C)[C@H]2O)[C@](C)(OC/C=C/c2cccnc2)C[C@@H](C)C(=O)[C@H](C)[C@H]2NC(=O)O[C@@]21C |
| 0.05 (≈ 0.0652 µM) | 0.03 (≈ 0.0391 µM) | 0.5 (≈ 0.652 µM) | > 100 | 2 (≈ 2.61 µM) | 0.5 (≈ 0.652 µM) | 0.05 (≈ 0.0652 µM) | 2 (≈ 2.61 µM) | 2 (≈ 2.61 µM) | 0.03 (≈ 0.0391 µM) | CC[C@H]1OC(=O)[C@H](C)C(=O)[C@H](C)[C@@H](O[C@@H]2O[C@H](C)C[C@H](N(C)C)[C@H]2O)[C@](C)(OC/C=C/c2cnc3ncccc3c2)C[C@@H](C)C(=O)[C@H](C)[C@H]2NC(=O)O[C@@]21C |
| 0.05 (≈ 0.0648 µM) | 0.008 (≈ 0.0104 µM) | 4 (≈ 5.18 µM) | > 100 | 2 (≈ 2.59 µM) | 0.5 (≈ 0.648 µM) | 0.05 (≈ 0.0648 µM) | 0.25 (≈ 0.324 µM) | 0.25 (≈ 0.324 µM) | 0.004 (≈ 0.00518 µM) | CC[C@H]1OC(=O)[C@H](C)C(=O)[C@H](C)[C@@H](O[C@@H]2O[C@H](C)C[C@H](N(C)C)[C@H]2O)[C@](C)(OC/C=C/c2cnc3sccc3c2)C[C@@H](C)C(=O)[C@H](C)[C@H]2NC(=O)O[C@@]21C |
